Measurements reported in ChEMBL document CHEMBL4342526, “Exploration of the Structural Space in 4(3H)-Quinazolinone Antibacterials” (J Med Chem, 2020).
≈ marks a conversion by molar mass, not a printed value. Blank lines part the entries; values can stand above or below the compound they belong to.

Legend:
[1] = system: Staphylococcus aureus; test: Antibacterial activity against clindamycin/erythromycin/spectinomycin-resistant mec-positive Staphylococcus aureus NRS70 measured after 16 to 20 hrs by microdilution method; format: functional
Outline: (§1)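 CLSI broth microdilution; two-fold serial compound dilutions in triplicate in cation-adjusted Mueller–Hinton broth with 2% NaCl, inoculum 5 × 10^5 CFU/mL; 37 °C for 16–20 h; MIC = lowest concentration with no visible growth.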

[2] = system: Staphylococcus aureus; test: Antibacterial activity against Staphylococcus aureus ATCC 29213 measured after 16 to 20 hrs by microdilution method; format: functional
Outline: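 CLSI broth microdilution: two-fold serial dilutions in triplicate in cation-adjusted Mueller–Hinton broth with 2% NaCl, inoculum 5 × 10^5 CFU/mL, incubated at 37 °C for 16–20 h. MIC is the lowest concentration preventing visible growth.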

[3] = system: Staphylococcus aureus; test: Antibacterial activity against multi-drug resistant mecA-positive Staphylococcus aureus ATCC 27660 measured after 16 to 20 hrs by microdilution method; format: functional; outline: as §1
[4] = system: HeLa; test: Cytotoxicity against human HeLa cells assessed as reduction in cell viability measured after 16 hrs by XTT assay; format: cell-based
Outline: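 HeLa cells (ATCC CCL-2), run in triplicate. Viability was read by XTT, and IC50 was obtained by nonlinear regression.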

[5] = Selectivity index, ratio of IC50 for human HeLa cells to MIC for clindamycin/erythromycin/spectinomycin-resistant mec-positive Staphylococcus aureus NRS70; format: toxicity
Outline: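 HeLa cytotoxicity by XTT assay in triplicate, IC50 by nonlinear regression; ratio IC50 over broth microdilution MIC against NRS70.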

[6] = Protein binding in human plasma at 10 uM measured after 6 hrs UV-UPLC based rapid equilibrium dialysis method; format: ADME, cell-free
Outline: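 Rapid equilibrium dialysis: human plasma was cleared by centrifugation and spiked from a 1 mM DMSO stock to a final 10 μM, against 0.1 M PBS pH 7.4. Dialysis ran 6 h at 37 °C with orbital shaking. Buffer (free) and plasma (total) aliquots were mixed with internal standard in acetonitrile and measured by UPLC-UV at 285 nm. B% = (Cp−Cf)/Cp×100.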

[7] = system: Staphylococcus aureus; test: Antibacterial activity against Staphylococcus aureus ATCC 29213 measured after 16 to 20 hrs in presence of bovine serum albumin by microdilution method; format: functional
Outline: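 S. aureus ATCC29213 MIC was run by CLSI microdilution in cation-adjusted Mueller–Hinton broth plus 2% NaCl, with and without 0.5% bovine serum albumin. Compounds were two-fold serially diluted in triplicate, inoculum was 5 × 10^5 CFU/mL, and plates were incubated at 37 °C for 16–20 h. The endpoint was the lowest concentration with no visible growth.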

[8] = system: Staphylococcus aureus; test: Antibacterial activity against multi-drug resistant mec-positive Staphylococcus aureus USA300 measured after 16 to 20 hrs by microdilution method; format: functional; outline: as §1
[9] = system: Staphylococcus aureus; test: Antibacterial activity against multi-drug resistant mecA-positive Staphylococcus aureus NRS119 measured after 16 to 20 hrs by microdilution method; format: functional; outline: as §1

SMILES: O=C(O)c1cccc(-n2c(/C=C/c3ccc(Cl)s3)nc3ccccc3c2=O)c1
MIC [1]: 0.5 µg/mL (≈ 1.22 µM)
MIC [2]: 0.5 µg/mL (≈ 1.22 µM)
MIC [3]: 0.5 µg/mL (≈ 1.22 µM)
IC50 [4]: 180 µg/mL (≈ 440 µM)
selectivity ratio [5]: 360
PPB [6]: 99.3%
MIC [7]: 4 µg/mL
MIC [8]: 1 µg/mL (≈ 2.45 µM)

SMILES: O=C(O)c1cccc(-n2c(/C=C/c3ccc(I)cc3)nc3ccccc3c2=O)c1
MIC [1]: 0.5 µg/mL (≈ 1.01 µM)
MIC [2]: 0.5 µg/mL (≈ 1.01 µM)
MIC [3]: 0.5 µg/mL (≈ 1.01 µM)
IC50 [4]: 100 µg/mL (≈ 202 µM)
selectivity ratio [5]: 200
PPB [6]: > 99.9%
MIC [7]: 16 µg/mL
MIC [8]: 0.25 µg/mL (≈ 0.506 µM)
MIC [9]: 2 µg/mL (≈ 4.05 µM)

SMILES: N#Cc1ccc(CNc2nc3ccccc3c(=O)n2-c2cccc(N)c2)cc1
MIC [2]: 8 µg/mL (≈ 21.8 µM)

SMILES: N#Cc1ccc(/C=C/c2nc3ccccc3c(=O)n2-c2cccc(C(=O)O)c2O)cc1
MIC [2]: > 128 µg/mL

SMILES: N#Cc1ccc(/C=C/c2nc3ccccc3c(=O)n2-c2cccc(NC(=O)C(F)(F)F)c2)cc1
MIC [1]: 0.06 µg/mL (≈ 0.13 µM)
MIC [2]: 2 µg/mL (≈ 4.34 µM)
MIC [3]: 0.06 µg/mL (≈ 0.13 µM)
IC50 [4]: > 128 µg/mL
selectivity ratio [5]: > 2130
PPB [6]: > 99.9%
MIC [7]: 32 µg/mL
MIC [8]: 0.06 µg/mL (≈ 0.13 µM)
MIC [9]: 1 µg/mL (≈ 2.17 µM)

SMILES: N#Cc1ccc(/C=C/c2nc3ccccc3c(=O)n2-c2cc(O)cc(C(=O)O)c2)cc1
MIC [2]: > 128 µg/mL

SMILES: CC(=O)NC[C@H]1CN(c2ccc(N3CCOCC3)c(F)c2)C(=O)O1 [LINEZOLID]
MIC [2]: 1 µg/mL (≈ 2.96 µM)

SMILES: N#Cc1ccc(/C=C/c2nc3ccccc3c(=O)n2-c2ccc3[nH]c(=S)[nH]c3c2)cc1
MIC [2]: > 128 µg/mL

Further lines, results first:

MIC [2]: > 128 µg/mL
SMILES: O=C(O)c1cccc(-n2c(/C=C/C3CC3)nc3ccccc3c2=O)c1

MIC [2]: > 128 µg/mL
SMILES: O=C(O)c1cccc(-n2c(/C=C/c3cccnc3)nc3ccccc3c2=O)c1

MIC [2]: > 128 µg/mL
SMILES: N#Cc1ccc(CNc2nc3ccccc3c(=O)n2-c2cccc([N+](=O)[O-])c2)cc1

MIC [2]: > 128 µg/mL
SMILES: COc1ccc(C(=O)O)cc1-n1c(/C=C/c2ccc(C#N)cc2)nc2ccccc2c1=O

MIC [2]: 16 µg/mL (≈ 41 µM)
SMILES: N#Cc1ccc(/C=C/c2nc3ccccc3c(=O)n2-c2cccc(N=[N+]=[N-])c2)cc1

MIC [2]: 64 µg/mL (≈ 178 µM)
SMILES: Nc1cccc(-n2c(NCc3ccc(F)cc3)nc3ccccc3c2=O)c1

MIC [2]: > 128 µg/mL
SMILES: O=c1c2ccccc2nc(NCc2ccc(F)cc2)n1-c1cccc([N+](=O)[O-])c1

MIC [2]: > 128 µg/mL
SMILES: CNCCC(=O)Nc1cccc(-n2c(/C=C/c3ccc(C#N)cc3)nc3ccccc3c2=O)c1

MIC [2]: 32 µg/mL (≈ 84.6 µM)
SMILES: N#Cc1ccc(/C=C/c2nc3ccccc3c(=O)n2-c2cccc(CN)c2)cc1

MIC [2]: 64 µg/mL (≈ 173 µM)
SMILES: O=C(O)c1cccc(-n2c(/C=C/c3ccncc3)nc3ccccc3c2=O)c1

MIC [2]: 32 µg/mL (≈ 65.1 µM)
SMILES: N#Cc1ccc(/C=C/c2nc3ccccc3c(=O)n2-c2cccc(NC(=O)CN3CCOCC3)c2)cc1

MIC [2]: > 128 µg/mL
SMILES: N#Cc1ccc(/C=C/c2nc3ccccc3c(=O)n2-c2cc(C(=O)O)ccc2O)cc1
